From ChEMBL document CHEMBL4819098, “Novel 1,2,4-triazine-quinoline hybrids: The privileged scaffolds as potent multi-target inhibitors of LPS-induced inflammatory response via dual COX-2 and 15-LOX inhibition” (Eur J Med Chem, 2021)

Legend:
RAW264.7 [1] = experiment: Inhibition of LPS-induced TNFalpha production in mouse RAW264.7 cells preincubated for 2 hrs followed by LPS stimulation and measured after 20 hrs by ELISA; assay type: functional, cell-based
RAW264.7 [2] = experiment: Inhibition of LPS-induced IL-6 production in mouse RAW264.7 cells preincubated for 2 hrs followed by LPS stimulation and measured after 20 hrs by ELISA; assay type: functional, cell-based
RAW264.7 [3] = experiment: Potency index, ratio of celecoxib IC50 to test compound IC50 for inhibition of LPS-induced IL-6 production in mouse RAW264.7 cells preincubated for 2 hrs followed by LPS stimulation and measured after 20 hrs by ELISA; assay type: functional; conditions: time 22 hrs
RAW264.7 [4] = experiment: Potency index, ratio of celecoxib IC50 to test compound IC50 for inhibition of LPS-induced NO production in mouse RAW264.7 cells preincubated for 2 hrs followed by LPS stimulation and measured after 20 hrs by DAF-FM based fluorescence analysis; assay type: functional; conditions: time 22 hrs
RAW264.7 [5] = experiment: Potency index, ratio of diclofenac sodium IC50 to test compound IC50 for inhibition of LPS-induced NO production in mouse RAW264.7 cells preincubated for 2 hrs followed by LPS stimulation and measured after 20 hrs by DAF-FM based fluorescence analysis; assay type: functional; conditions: time 22 hrs
RAW264.7 [6] = experiment: Cytotoxicity against mouse RAW264.7 cells assessed as reduction in cell viability at 50 uM by MTS assay; assay type: cell-based; conditions: raw264.7, 50 µM
[7] = molecular target: T1, Prostaglandin G/H synthase 1 (Ovis aries, UniProt P05979); experiment: Inhibition of ovine COX-1 using arachidonic acid as substrate preincubated with enzyme for 5 mins followed by substrate addition by colorimetric analysis
T1 sequence (P05979 whole entry): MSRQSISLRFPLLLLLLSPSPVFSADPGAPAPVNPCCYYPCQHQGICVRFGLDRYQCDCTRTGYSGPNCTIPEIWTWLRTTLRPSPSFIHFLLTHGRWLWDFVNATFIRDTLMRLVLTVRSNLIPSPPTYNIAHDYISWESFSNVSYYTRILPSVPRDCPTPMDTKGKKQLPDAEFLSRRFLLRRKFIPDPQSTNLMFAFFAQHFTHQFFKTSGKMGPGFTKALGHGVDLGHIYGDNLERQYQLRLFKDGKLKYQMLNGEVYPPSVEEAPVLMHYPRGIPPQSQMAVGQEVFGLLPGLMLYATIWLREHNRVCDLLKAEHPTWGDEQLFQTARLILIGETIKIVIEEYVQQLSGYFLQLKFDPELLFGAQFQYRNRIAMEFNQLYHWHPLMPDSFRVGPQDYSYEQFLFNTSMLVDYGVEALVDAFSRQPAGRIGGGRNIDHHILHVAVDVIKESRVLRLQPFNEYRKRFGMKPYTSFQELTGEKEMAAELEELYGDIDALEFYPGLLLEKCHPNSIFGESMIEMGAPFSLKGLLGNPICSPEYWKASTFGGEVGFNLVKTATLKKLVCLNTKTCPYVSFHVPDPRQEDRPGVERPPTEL

[8] = molecular target: T2, Prostaglandin G/H synthase 2 (Homo sapiens) (UniProt P35354); experiment: Potency index, ratio of diclofenac sodium IC50 to test compound IC50 for human recombinant COX-2 using arachidonic acid as substrate preincubated with enzyme for 5 mins followed by substrate addition by colorimetric analysis
T2 sequence (whole entry): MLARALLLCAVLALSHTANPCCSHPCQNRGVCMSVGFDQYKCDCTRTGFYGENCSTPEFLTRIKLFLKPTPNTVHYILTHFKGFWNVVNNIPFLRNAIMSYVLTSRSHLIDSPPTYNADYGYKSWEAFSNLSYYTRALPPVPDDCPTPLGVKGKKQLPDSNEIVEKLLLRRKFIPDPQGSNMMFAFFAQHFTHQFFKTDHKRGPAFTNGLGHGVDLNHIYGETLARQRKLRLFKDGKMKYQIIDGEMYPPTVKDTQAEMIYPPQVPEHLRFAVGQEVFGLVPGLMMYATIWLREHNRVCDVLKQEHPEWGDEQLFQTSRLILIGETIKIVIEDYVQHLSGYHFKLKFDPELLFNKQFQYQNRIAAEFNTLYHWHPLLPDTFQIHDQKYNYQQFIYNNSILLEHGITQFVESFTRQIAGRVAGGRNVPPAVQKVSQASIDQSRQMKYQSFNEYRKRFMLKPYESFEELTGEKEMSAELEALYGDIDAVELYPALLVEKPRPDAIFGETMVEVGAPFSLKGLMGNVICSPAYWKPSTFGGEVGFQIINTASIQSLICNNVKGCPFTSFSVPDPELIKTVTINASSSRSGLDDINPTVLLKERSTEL

[9] = molecular target: T3, Prostaglandin G/H synthase 2 (Homo sapiens, UniProt P35354); experiment: Inhibition of human recombinant COX-2 using arachidonic acid as substrate preincubated with enzyme for 5 mins followed by substrate addition by colorimetric analysis
T3 sequence (P35354 whole entry): T2 sequence (whole entry)

RAW264.7 [10] = experiment: Potency index, ratio of diclofenac sodium IC50 to test compound IC50 for inhibition of LPS-induced IL-6 production in mouse RAW264.7 cells preincubated for 2 hrs followed by LPS stimulation and measured after 20 hrs by ELISA; assay type: functional; conditions: time 22 hrs
RAW264.7 [11] = experiment: Inhibition of LPS-induced NO production in mouse RAW264.7 cells preincubated for 2 hrs followed by LPS stimulation and measured after 20 hrs by DAF-FM based fluorescence analysis; assay type: functional, cell-based
RAW264.7 [12] = experiment: Inhibition of LPS-induced 15(S)-HETE production in mouse RAW264.7 cells preincubated for 2 hrs followed by LPS stimulation and measured after 20 hrs by ELISA; assay type: functional, cell-based
[13] = Inhibition of soybean 15-LOX using arachidonic acid or linolenic acid as substrate in presence of hydrogen peroxide incubated for 5 mins by colorimetric analysis; design: species or system Glycine max
RAW264.7 [14] = experiment: Cytotoxicity against mouse RAW264.7 cells assessed as reduction in cell viability by MTS assay; assay type: cell-based
Method in brief: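 RAW 264.7 macrophage viability at the tested concentrations measured by MTS assay.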

[15] = Selectivity index, ratio of IC50 for ovine COX-1 to IC50 for human recombinant COX-2
Method in brief: (§1)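 Enzyme kit assay with ovine COX-1 and human recombinant COX-2. IC50 determined from three replicates. Selectivity index taken as IC50(COX-1)/IC50(COX-2).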

RAW264.7 [16] = experiment: Antioxidant activity in mouse RAW264.7 cells assessed as inhibition of LPS-induced intracellular ROS production preincubated for 2 hrs followed by LPS stimulation and measured after 20 hrs by DCFH-DA staining based fluorescence analysis; assay type: functional, cell-based
[17] = molecular target: T1, Prostaglandin G/H synthase 1; experiment: Inhibition of ovine COX-1; method in brief: as §1
[18] = molecular target: T3, Prostaglandin G/H synthase 2; experiment: Inhibition of human recombinant COX-2; method in brief: as §1
[19] = Inhibition of soybean 15-LOX; design: species or system Glycine max
Method in brief: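 Soybean 15-LOX run with a lipoxygenase inhibitor screening kit according to the manufacturer's instructions. IC50 values reported.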

RAW264.7 [20] = experiment: Potency index, ratio of diclofenac sodium IC50 to test compound IC50 for inhibition of LPS-induced TNFalpha production in mouse RAW264.7 cells preincubated for 2 hrs followed by LPS stimulation and measured after 20 hrs by ELISA; assay type: functional; conditions: time 22 hrs
RAW264.7 [21] = experiment: Potency index, ratio of celecoxib IC50 to test compound IC50 for inhibition of LPS-induced TNFalpha production in mouse RAW264.7 cells preincubated for 2 hrs followed by LPS stimulation and measured after 20 hrs by ELISA; assay type: functional; conditions: time 22 hrs

Row | SMILES | IC50 (RAW264.7 [1]) [µM] | IC50 (RAW264.7 [2]) [µM] | IC50 [7] [µM] | Ratio IC50 [8] | IC50 [9] [µM] | IC50 (RAW264.7 [11]) [µM] | IC50 (RAW264.7 [12]) [µM] | IC50 [13] [µM] | Ratio IC50 [15] | IC50 (RAW264.7 [16]) [µM] | Ratio IC50 (RAW264.7 [3]) | Activity (RAW264.7 [14]) | further results
1 | CC(C)Oc1ccc2nc(O)c(/C=N/n3c(=S)[nH]nc(Cc4ccccc4)c3=O)cc2c1 | 34.6 | 12.9 | 6.6 | 2.6 | 0.32 | > 50 | 0.42 | 3.49 | 20.6 | 1.91 |  | Non-Toxic | 
2 | O=C1N/C(=N\c2nnc(-c3ccc(O)cc3)s2)S/C1=C\c1ccccc1 |  |  |  |  |  |  |  |  |  |  |  |  | IC50 [17]: 4.66 µM; IC50 [18]: 0.085 µM; IC50 [19]: 5.74 µM
3 | COc1ccc2nc(O)c(/C=N/n3c(=S)[nH]nc(Cc4cc(OC)c(OC)c(OC)c4)c3=O)cc2c1 | > 50 | > 50 | 11.8 | 14 | 0.06 | > 50 | > 50 | 2.57 | 197 | > 50 |  | Non-Toxic | 
4 | COc1ccc2cc(/C=N/n3c(=S)[nH]nc(Cc4ccccc4)c3=O)c(O)nc2c1 | 8.41 | 7.36 | 10.2 | 11.5 | 0.073 | 16.1 | 3.6 | 2.32 | 140 | 3.78 | 1.5 | Non-Toxic | Activity (RAW264.7 [6]): Toxic
5 | COc1ccc(/C=C\C(=O)c2cc(-n3cc(CN4C(=O)C(=O)c5ccccc54)nn3)ccc2O)cc1 |  |  |  |  |  |  |  |  |  |  |  |  | IC50 [17]: 13.3 µM; IC50 [18]: 0.037 µM; IC50 [19]: 1.95 µM
6 | O=c1c(Cc2cccs2)n[nH]c(=S)n1/N=C/c1cc2ccccc2nc1O | > 50 | > 50 | 11.1 |  | 0.079 | 9.37 | > 50 | 2.13 | 140 | > 50 |  | Non-Toxic | 
7 | O=c1c(Cc2ccccc2)n[nH]c(=S)n1/N=C/c1cc2ccccc2nc1O | > 50 | > 50 | 11.3 | 15.6 | 0.054 | > 50 | > 50 | 2.12 | 209 | > 50 |  | Non-Toxic | 

Continued by falling IC50 [7], values first:

Row | IC50 (RAW264.7 [1]) [µM] | IC50 (RAW264.7 [2]) [µM] | IC50 [7] [µM] | Ratio IC50 [8] | IC50 [9] [µM] | IC50 (RAW264.7 [11]) [µM] | IC50 (RAW264.7 [12]) [µM] | IC50 [13] [µM] | Ratio IC50 [15] | IC50 (RAW264.7 [16]) [µM] | SMILES | Ratio IC50 (RAW264.7 [3]) | Activity (RAW264.7 [14]) | further results
8 |  |  | 11.5 | 12.9 | 0.065 | 6.34 | 8.86 | 2.06 | 177 | 6.67 | COc1cc(Cc2n[nH]c(=S)n(/N=C/c3cc4cc(C)ccc4nc3O)c2=O)cc(OC)c1OC |  | Non-Toxic | Ratio IC50 (RAW264.7 [4]): 3; Ratio IC50 (RAW264.7 [5]): 6
9 | > 50 | 5.98 | 10.5 | 12.4 | 0.068 | 6.93 | 3.91 | 1.97 | 154 | 3.95 | COc1ccc2nc(O)c(/C=N/n3c(=S)[nH]nc(Cc4ccccc4)c3=O)cc2c1 | 1.9 | Non-Toxic | Ratio IC50 (RAW264.7 [4]): 3; Ratio IC50 (RAW264.7 [5]): 6; Ratio IC50 (RAW264.7 [10]): 2.2
10 | > 50 | > 50 | 10.3 |  | 0.085 | > 50 | > 50 | 1.97 | 121 | > 50 | COc1cc(Cc2n[nH]c(=S)n(/N=C/c3cc4cc(C)ccc4nc3O)c2=O)ccc1O |  | Non-Toxic | 
11 | 2.61 | 5.54 | 9.7 | 8.7 | 0.097 | > 50 | 18.6 | 2.18 |  | 4.52 | COc1ccc2cc(/C=N/n3c(=S)[nH]nc(Cc4cc(OC)c(OC)c(OC)c4)c3=O)c(O)nc2c1 | 2 | Non-Toxic | Ratio IC50 (RAW264.7 [10]): 2.3
12 | 3.4 | 11.8 | 9 | 7.6 | 0.11 | 36.8 | 7.13 | 2.38 | 81.8 | 10.9 | Cc1ccc2nc(O)c(/C=N/n3c(=S)[nH]nc(Cc4cccs4)c3=O)cc2c1 |  | Non-Toxic | 
13 | 0.4 | 3.99 | 8.3 | 5.3 | 0.16 | 25.8 | 1.46 | 1.86 | 51.9 |  | COc1cc(Cc2n[nH]c(=S)n(/N=C/c3cc4cccc(C)c4nc3Cl)c2=O)cc(OC)c1OC | 2.8 | Non-Toxic | Ratio IC50 (RAW264.7 [10]): 3.2; Ratio IC50 (RAW264.7 [20]): 25; Ratio IC50 (RAW264.7 [21]): 25
14 | 16 | 6.11 | 7.7 | 7 | 0.12 | 6.76 | 2.03 | 3.39 | 64.2 | 4.36 | COc1cc(Cc2n[nH]c(=S)n(/N=C/c3cc4ccc(OCc5ccccc5)cc4nc3Cl)c2=O)cc(OC)c1OC | 1.8 | Non-Toxic | Ratio IC50 (RAW264.7 [4]): 3; Ratio IC50 (RAW264.7 [5]): 6; Activity (RAW264.7 [6]): Toxic; Ratio IC50 (RAW264.7 [10]): 2.1
15 | 30.3 | 13.5 | 5.9 | 3 | 0.28 | 33.5 | 21.3 | 2.66 | 21.1 | 7.31 | Cc1ccc2nc(O)c(/C=N/n3c(=S)[nH]nc(Cc4ccccc4)c3=O)cc2c1 |  | Non-Toxic | 
